# Shown are actives, neighbours in structure and some others; about 1.9% of the full set was active somewhere.
# IDE cell activ – boosts human insulin-degrading enzyme activity in HEK cells; FAbeta-B cleavage, fluorescence polarization; 0% vehicle, 100% cell-free pure enzyme wells; activation, % at 5.96 µM; actives 0.073% (n = 340,000); AID 493087;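 active = activation above the mean of all tested compounds plus 3 SD, set per screening campaign, cut at about 17% in these data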
# procasp7 counter – counter-screen for procaspase-3 activators: activators of human procaspase-7; actives 0.093% (n = 330,000); AID 463210; activation, % at 8.5 µM; recombinant procaspase-7, Ac-DEVD-pNA absorbance 405 nm; D23A/D198A/D206A triple mutant, cannot self-cleave; scale: DMSO 0, 5 µM enzyme 100;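 active = percent activation above the screen-wide mean plus 3 SD, cut at about 25% in these data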
#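 Detection: p-Nitroaniline absorbance at 405 nm, read at 0 and 120 min; system: Uncleavable procaspase-7 mutant enzyme; evaluation: % activation from two-timepoint absorbance difference, scaled to controls; times: 1 h enzyme–compound preincubation and 2 h substrate reaction, both 25 °C; buffer or medium: Zinc-free HEPES pH 7.4 with 300 mM NaCl, 0.01% Triton X-100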
# IDE cell inh – inhibitors of human insulin-degrading enzyme in cells | HEK cells, FAbetaB cleavage, fluorescence polarization | inhibition, % at 5.59 µM | actives 0.41% (n = 320,000) | P14735;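 active = percent inhibition above the average of all tested compounds plus 3 SD, set per screening campaign, cut at about 16% in these data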;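 also: IDE supplied by intact live HEK cells; FP after avidin binding of uncleaved biotin substrate so inhibition keeps polarization high; 0% = DMSO wells and 100% = 60 µM reference IDE inhibitor Ii1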
# procasp3 activ – procaspase-3 (human) activation | activation, % at 8.5 µM | recombinant procaspase-3 D3A, Ac-DEVD-pNA absorbance 405 nm | P42574 | AID 463141 | actives 0.11% (n = 330,000);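 active = activation above the mean of all tested compounds plus 3 SD, cut at about 21% in these data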;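 also: 0% = DMSO alone and 100% = DMSO wells spiked with extra 5 µM PC-3 D3A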
# Target sequence (P42574 whole entry D9A/D28A/D175A): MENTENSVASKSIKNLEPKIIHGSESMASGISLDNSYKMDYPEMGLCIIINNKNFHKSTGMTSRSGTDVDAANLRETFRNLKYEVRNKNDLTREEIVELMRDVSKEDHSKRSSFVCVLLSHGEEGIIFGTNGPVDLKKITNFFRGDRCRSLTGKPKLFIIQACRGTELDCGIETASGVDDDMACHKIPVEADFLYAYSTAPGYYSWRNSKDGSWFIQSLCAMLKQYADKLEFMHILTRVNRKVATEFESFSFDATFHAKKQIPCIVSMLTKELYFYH
#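 Assay system: Autoprocessing-dead procaspase-3 D3A mutant enzyme; also added: Ac-DEVD-pNA; doses: one concentration, 8.5 µM nominal, 0.8% DMSO; times: 1 h compound preincubation, 2 h substrate hydrolysis at 25 °C; technique: 405 nm absorbance of p-nitroaniline, reads at 0 and 120 min; measure: % activation between DMSO and enzyme-spiked controls; repeats: single replicate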
# UBC13 polyUb – blocks human UBC13 polyubiquitin chain formation. inhibition, % at 20 µM. TR-FRET. actives 0.47% (n = 330,000); in the data active = inhibition above about 45%, passing the limit was not always enough
# PHOSPHO1 inh – inhibitors of human PHOSPHO1 phosphatase; inhibition, % at 13.3 µM; recombinant PHOSPHO1, absorbance phosphatase assay; Q8TCT1; actives 1.1% (n = 290,000); AID 1565; in the data active = inhibition above about 60%
# Target sequence (Q8TCT1 whole entry, looked up): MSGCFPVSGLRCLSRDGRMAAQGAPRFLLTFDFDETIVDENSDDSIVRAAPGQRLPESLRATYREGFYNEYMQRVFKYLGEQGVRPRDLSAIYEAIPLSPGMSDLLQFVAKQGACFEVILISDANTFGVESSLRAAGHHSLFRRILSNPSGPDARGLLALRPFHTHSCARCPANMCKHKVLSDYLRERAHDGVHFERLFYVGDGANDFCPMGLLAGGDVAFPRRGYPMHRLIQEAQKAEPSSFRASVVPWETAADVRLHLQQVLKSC
# * marks the source's active call; other numbers are inactive results; ? = inconclusive; . = not tested or not shown.
SMILES,IDE cell activ,procasp7 counter,IDE cell inh,procasp3 activ,UBC13 polyUb,PHOSPHO1 inh
Cc1cc(NC(=O)C(C)SCC(=O)N(C)CC(=O)Nc2ccc(Br)cc2C)no1 (stereo unspecified),4,-5,-4,2,-6,20
CC(=O)N1N=C(c2ccc(C)cc2)OC1c1cccnc1 (stereo unspecified),-4,7,4,2,5,61*
Clc1ccc(CCNc2nc3ccccc3s2)cc1,8,-2,-8,-4,11,-25
O=C(Cc1ccccc1[N+](=O)[O-])NCC(=O)c1ccc2c(c1)OCO2,2,.,.,.,.,.
CCCn1c(SCC(=O)c2cc(C)ccc2C)n[nH]c1=O,0,-9,6,-8,-6,94*
Cc1cc2ncn(/N=C/c3ccc([N+](=O)[O-])o3)c2cc1C,-3,-5,3,3,-8,69*
CC1(C)Cc2c(c(N3CCCC3)[nH]c(=S)c2C#N)CO1,.,-14,8,-10,?,67*
CN(C)CCCN(C(=O)CCc1ccccc1)c1nc2ccc(Br)cc2s1,29*,4,-2,-9,18,-23
Cn1c(CSc2nc3ccccc3s2)n[nH]c1=S,-23,-24,5,-7,-1,73*
COC(=O)c1ccccc1-c1ccc(/C=N/NC(=O)c2cc3ccccc3o2)o1,-3,17,5,-4,-7,16
Cc1nn(CCc2n[nH]c(=S)n2-c2ccc(F)cc2)c(C)c1[N+](=O)[O-],2,-14,-2,-2,-2,94*
O=[N+]([O-])c1ccc(COc2ccc(-c3[nH]ncc3-c3ccccc3)c(O)c2)cc1,9,5,-1,3,2,-26
Cc1ccc(O)c(C(=O)c2cc(C#N)c(=O)n(CC3CCCO3)c2)c1 (stereo unspecified),5,5,0,2,-11,20
CCn1c(C)[n+](CC(O)COCC2CC=CCC2)c2ccccc21 (stereo unspecified),-3,-5,-4,-12,-4,104*
CCN(CC)C(=O)[C@H]1C[C@H](CC(=O)NCCN2CCOCC2)C(=O)N2CCc3c([nH]c4cc(-c5ccco5)ccc34)[C@]12C,1,13,.,-6,.,.
CC(C)(C)NC(=O)NC(=O)CSc1n[nH]c(-c2ccccc2Br)n1,1,3,7,0,4,63*
CCCC(=O)NC(c1ccco1)c1cc(Cl)c2cccnc2c1O (stereo unspecified),-3,-34,1,-23,-32,-25
CCc1ccccc1-n1c(-c2ccncc2)n[nH]c1=S,-5,-2,4,-10,4,90*
O=S(=O)(Nc1nc2ccccc2[nH]1)c1ccccc1,7,1,-1,0,32,-8
Cc1ccc(-c2nc(SC(C)C(=O)N3CCCC3)n[nH]2)cc1 (stereo unspecified),6,-1,4,-2,3,.
COc1ccc(C2CC(=O)N3CN(c4ccc(C)c(Cl)c4)CSC3=C2C#N)cc1 (stereo unspecified),-9,-16,7,-9,-17,83*
N#CC(C#N)=C1NC(N)=C(C#N)C(c2ccccc2)=C1C#N,2,-11,1,-6,?,-102
COc1ccc(C(=O)O)cc1S(=O)(=O)N1CCSCC1,3,.,.,.,-2,14
CCOC(=O)C[n+]1c(C)sc2ccc(OC)cc21,-4,-31,10,-23,-2,92*
Cc1ccc2c(c1)C1CN(C)CCC1N2CC(=O)N(C)c1ccccc1 (stereo unspecified),3,-2,-3,4,7,83*
SMILES,IDE cell activ,procasp7 counter,IDE cell inh,procasp3 activ,UBC13 polyUb,PHOSPHO1 inh
c1ccc(OCc2nnc3sc(C4COc5ccccc5O4)nn23)cc1 (stereo unspecified),-6,-24,0,-15,-23,80*
CC1(C)OC(=O)C=C[C@]2(C)[C@H]3CC[C@@]4(C)[C@H](c5ccoc5)OC(=O)[C@H]5O[C@]54[C@]3(C)C(=O)C[C@@H]12,-2,11,2,14,-2,.
CCOc1ccc2nc3c(cc2c1)CN(CCCO)C(=NCCOC)S3,-3,-25,4,-18,3,91*
CSc1nc(O)c(Nc2ccccc2)c(=O)[nH]1,0,.,.,.,.,.
CCC(/C=C1\Sc2ccc(OC)cc2N1CC)=C\c1sc2ccc(OC)cc2[n+]1CCCS(=O)(=O)[O-],1,-37,3,-23,-20,-38
CCC(c1nnnn1CCOC)N(Cc1cc2cc(C)c(C)cc2[nH]c1=O)CC1CCCO1 (stereo unspecified),2,-9,5,0,-1,76*
CCN(C(=O)COC(=O)CNC(=O)c1ccc(C)cc1)c1c(N)n(Cc2ccccc2)c(=O)[nH]c1=O,3,1,-1,0,13,.
C=CCCC(=O)Nc1nc(C)c(-c2csc(Nc3cc(OC)ccc3OC)n2)s1,-1,-8,-1,1,-3,72*
CC(C)c1ccc(C2CC(=O)N3CN(Cc4ccco4)CSC3=C2C#N)cc1 (stereo unspecified),-6,-10,1,-13,-12,26
COCCn1nnnc1C(c1ccc(Cl)cc1)N1CCSCC1 (stereo unspecified),-1,-1,-2,0,3,74*
O=[N+]([O-])c1cc(S(=O)(=O)N2CCOCC2)ccc1OCc1cccc(Cl)c1,0,-4,-1,-8,-2,.
CCOc1ccc(NC(=O)NC2(C(=O)NCc3ccco3)CCCCC2)cc1,1,-1,3,-1,0,30
CCOC(=O)c1c(C)oc2c1c(C(c1cccnc1)N1CCOCC1)c(O)c1ccccc12 (stereo unspecified),-1,-3,5,-1,6,79*
CCN(CC)CCNC(=O)CCCCn1c(=S)[nH]c2c([nH]c3ccc(OC)cc32)c1=O,-2,-13,-2,-3,-2,95*
O=c1oc2ccc3ccccc3c2cc1-c1nnc(-c2ccccc2)o1,2,4,8,6,-3,5
CCCn1nc(NC(=O)CC(C)C)c2cc3ccccc3nc21,0,-8,-4,-10,1,69*
COc1ccc(CCNc2nc(-c3sc(C)nc3C)cs2)cc1OC,4,-2,0,0,-6,80*
CC(CCc1ccccc1)NC(=O)/C=C/c1ccccc1 (stereo unspecified),4,-7,7,0,-1,64*
Cc1cccc(N2CCN(C(=O)c3ccc(-n4cncn4)c([N+](=O)[O-])c3)CC2)c1C,0,1,1,-4,2,43
O=C1C2C3C=CC(C3)C2C(=O)N1CC1CCCO1 (stereo unspecified),-5,5,0,2,3,7
Cc1nnc(SCC(=O)Nc2ccc(N3CCOCC3)cc2)n1-c1ccccc1,4,-1,-9,-1,0,64*
COc1ccc(N2CCC(CNS(=O)(=O)c3cccc(C(F)(F)F)c3)C2)cc1 (stereo unspecified),10,-19,2,-9,6,79*
N#Cc1c(NC(=S)NC(=O)c2ccccc2)sc2c1CCN(CCc1ccccc1)C2,.,-32,74*,-25,-85,14
CCOc1ccc(N=C(C)C2=C(O)c3ccccc3C2=O)cc1,-11,-3,4,2,8,32
